Bioassay records from PubChem.
The full list was thinned out, with hits kept by preference.
T cruzi inh = blocks replication of Trypanosoma cruzi; T. cruzi beta-gal in NIH3T3, luminescence, 90 h; inhibition, % (concentration not given with the values); 1.4% of 300,000 active; AID 1885;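 active = mean inhibition across valid replicates above about 55%, limit read from the data; inconclusive = mean below that limit but half or more replicates reach it; inactive = mean below it, under half of replicates reach it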;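 note: signal also drops with host cell toxicity which is not excluded here; higher percent means less beta-gal luminescence so fewer parasites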
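compound dosing = single 50 nL compound addition per well in DMSO | material = NIH/3T3 host cells with β-galactosidase reporter T. cruzi | input = 5,000 host fibroblasts per well | timing = ≥90 h infection period, 3 h prior cell attachment | read-out basis = percent inhibition of parasite-derived β-gal signal | detection = GalScreen β-gal luminescence, detergent lysis, 60 min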
L major viab = inhibitors of Leishmania major promastigote growth | Leishmania major promastigotes, resazurin fluorescence viability | inhibition, % at 10 µM | 9% of 200,000 active | AID 1063; in the data active = inhibition above about 50%;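 note: promastigotes grown with compound for 44 hours at 28 °C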
MPTP inh = blocks calcium-induced mitochondrial swelling; inhibition, % at 10 µM; AID 602449; 1.4% of 360,000 active; isolated mouse mitochondria, Ca2+ swelling absorbance, 30 min;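 active = inhibition of 50% or more, scaled per plate between neutral and stimulator controls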
Hep lipid drop = modulators of hepatic lipid droplet formation; AID 1656; inhibition, % at 6.5 µM; AML12 mouse hepatocytes, oleate lipid droplets, BODIPY imaging; 0.4% of 240,000 active;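 active = lipid droplet intensity inhibited by at least 50%, with more than 500 cells counted; inconclusive = wells with under 300 cells, treated as cytotoxic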
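Assay system: AML12 mouse liver cells | Compound: 6.5 µM single-point dosing | Schedule: Overnight exposure | Technique: Fluorescence imaging, 20x objective, two fields per well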
Redox H2O2 prof = compounds producing H2O2 with reducing agent – biochemical, NIH compound library profiling, artefact control for MLSCN library redox annotation, primary screen | 0.03% of 200,000 active | DTT-dependent redox cycling H2O2, phenol red/HRP absorbance; 100% = 100 µM peroxide control, 0% = buffer | activation, % at 10 µM;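 active = activation of at least 50% relative to the plate's high and low controls in the primary single-dose screen; inactive = activation below 50%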;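 note: compound incubated with DTT at 0.8 mM final as the reducing agent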
Large screens that a line does not name were inactive.

O=C(N/N=C/c1ccc[nH]1)c1ccc([N+](=O)[O-])cc1	L major viab 79
Cc1ccnc(NC(=O)C2CCN(S(=O)(=O)c3cccc4nonc34)CC2)c1	L major viab 98.5 (no result: Hep lipid drop)
O=C1CCC(=O)N1OCCCOc1ccc(Br)cc1Cl	none
Cc1cc(C(=O)CSc2nc3ccccc3c(=O)n2C)c(C)n1CC1CCCO1 (configuration not stated)	none (no result: MPTP inh)
COc1ccc(C(=O)Nc2ccccc2)cc1NC(=O)c1ccc([N+](=O)[O-])cc1	T cruzi inh 60.9 (no result: L major viab, Hep lipid drop, Redox H2O2 prof)
Cc1ccc(NC(=O)CSc2nc(=O)n(CCN(C)C)c3c2CCCC3)cc1Cl	none (no result: L major viab, Hep lipid drop, Redox H2O2 prof)
COc1ccc(-c2nnc(NC(=O)c3ccc(S(=O)(=O)N4CCCc5ccccc54)cc3)o2)cc1	T cruzi inh 63, L major viab 99 (no result: Hep lipid drop)
OCCNC(=S)c1ccccc1	none (no result: L major viab, Redox H2O2 prof)
CCNC(=O)C1CCCN1S(=O)(=O)c1ccc2ccccc2c1 (configuration not stated)	none (no result: L major viab, Redox H2O2 prof)
O=c1c2c(nc3c(-c4ccc(Cl)cc4)c[nH]n13)CCCC2	L major viab 100 (no result: Hep lipid drop)
O=C(CN1CCN(c2ccc(F)cc2)CC1)c1ccc(O)cc1O	none (no result: L major viab, Redox H2O2 prof)
O=C(NC(=S)Nc1ccc2cn[nH]c2c1)c1ccccc1	none
COc1cccc(C(=O)NC(C)c2ccc(Br)cc2)c1 (configuration not stated)	L major viab 61
CCCC(=O)NC(c1ccc(Cl)cc1)c1ccc2cccnc2c1O (configuration not stated)	T cruzi inh 65 (no result: L major viab, Redox H2O2 prof)
CC(C)c1ccccc1OCCCCCNCCO	L major viab 91.2 (no result: Hep lipid drop)
CC(=O)Nc1ccc(-c2ccnc3c2CC(C(=O)Nc2cccnc2)O3)cc1 (configuration not stated)	none (no result: T cruzi inh, L major viab, Hep lipid drop, Redox H2O2 prof)
CCCN1C2CCCC1CC(NC(=S)Nc1cc(C)cc(C)c1)C2 (configuration not stated)	L major viab 53.6
Cc1cc2c(c(=O)o1)C(c1cccs1)C(C#N)=C(N)O2 (configuration not stated)	L major viab 62
CC(C)(C)N(Cc1ccc2c(c1)OCO2)C(=O)/C=C\S(=O)c1ccccc1 (configuration not stated)	none (no result: T cruzi inh, L major viab, Hep lipid drop, Redox H2O2 prof)
Cc1ccc(SCc2[nH]nc3c2C(C(C)C)C(C#N)=C(N)O3)cc1 (configuration not stated)	none (no result: Hep lipid drop)
Cc1ccc2[nH]cc(C(=O)CCl)c2c1	T cruzi inh inconclusive, L major viab 80.7
CCCC(C)NC(=S)Nc1cc(C)cc(C)c1 (configuration not stated)	L major viab 76
Cc1ccc(S(=O)(=O)N2CCC[C@H]2C(=O)NCc2ccccc2Cl)cc1	none (no result: T cruzi inh, L major viab, Hep lipid drop, Redox H2O2 prof)
COC(=O)NCC(c1cccnc1)N1CCOCC1 (configuration not stated)	none
Cn1ncc2c(O/N=C(\N)c3ccc(C(C)(C)C)cc3)ncnc21	T cruzi inh 64 (no result: L major viab, Redox H2O2 prof)
O=C(Nc1cccc(C(F)(F)F)c1)c1cc2ncc(Br)cn2n1	none
CCC(=O)c1ccc(N2CCN(C(=O)c3ccc(F)cc3)CC2)c(F)c1	none
CCN(CC)CC(O)COc1ccc2c(c1)c(C(C)=O)c(C)n2-c1ccccc1 (configuration not stated)	L major viab 100
CCOC(=O)c1c(-c2ccccc2Cl)csc1NC(=O)c1cc(S(=O)(=O)N2CCOCC2)ccc1C	L major viab 83
CCn1cc(Br)c(C(=O)NC(=S)Nc2ccc(C(=O)OC)cc2)n1	none
COc1cc(/C=C2/SC(=S)N(CC(=O)O)C2=O)ccc1OC(=O)c1ccco1	none (no result: L major viab, Redox H2O2 prof)
O=C(Nc1ccc2c(c1)OCO2)C1CC(=O)N(c2ccc(F)cc2)C1 (configuration not stated)	none (no result: L major viab, Redox H2O2 prof)
CCN(CC)C(=O)NC1CC(=O)N(c2ccc(OC)cc2)C1 (configuration not stated)	none
CC/C(=N/Nc1ccc(Cl)cc1)c1cnnc(SC)n1	L major viab 54
CC(=O)NC(c1ccc2ccccc2c1)c1ccc2cccnc2c1O (configuration not stated)	T cruzi inh 61 (no result: L major viab, Redox H2O2 prof)
CN(C)CCNC(=O)COc1ccc(C23CC4CC(CC(C4)C2)C3)cc1	T cruzi inh 68, L major viab 101
Cc1cnc(C(=O)Nc2nnc(SCc3c(Cl)cccc3Cl)s2)cn1	L major viab 56
CC(=O)NC(c1cccs1)c1cc(F)c2cccnc2c1O (configuration not stated)	none (no result: T cruzi inh, L major viab, Hep lipid drop, Redox H2O2 prof)
O=C(Nc1ccc(S(=O)(=O)N2CCCC2)cc1)c1cnccn1	none
COc1cc(-c2nc(-c3ccc4c(c3)-c3ccccc3S4(=O)=O)c(-c3ccccc3)[nH]2)cc(OC)c1O	L major viab 91
CCCCN(C(=O)c1cccc2c(=O)c(C)c(-c3ccccc3)oc12)c1ccccc1	L major viab 72.9
O=S(=O)(N/N=C\C=C\c1ccccc1)c1ccc(Br)cc1	L major viab 97 (no result: Hep lipid drop)
Cc1ccc(S(=O)(=O)Nc2ccc3ccccc3c2[N+](=O)[O-])cc1	none (no result: T cruzi inh, L major viab, Hep lipid drop, Redox H2O2 prof)
COCCCNCCOc1ccccc1-c1ccccc1	none
O=C(CSc1ccc2c(c1)OCCO2)Nc1ccc(Br)cc1	L major viab 67 (no result: Hep lipid drop)
COc1cc(NC(=O)c2ccco2)c(OC)cc1NC(=O)Nc1cccc(Cl)c1	T cruzi inh 57.0 (no result: Hep lipid drop)
COc1ccc(NC(C#N)c2ccc(OC)cc2)cc1 (configuration not stated)	L major viab 91
COc1ccc(COCC(O)CN2CCC(C(N)=O)CC2)cc1OC (configuration not stated)	none
C=CCn1c(COc2ccc(Cl)cc2)nnc1SCC(=O)N/N=C/c1cccc(O)c1	none (no result: Hep lipid drop)
CCOC(=O)C1(Cc2ccccc2)CCN(Cc2ccc(COC)o2)CC1	none
O=C(NCCCN1CCCCCC1)c1ccc2c(Cl)c3c(nc2c1)CCCC3	L major viab 73
CC1=NN(CCc2ccccn2)C(=O)CC1	none (no result: L major viab, Hep lipid drop, Redox H2O2 prof)
CC1CCC2(CC1)NC(=O)N(CC(=O)Nc1cccc(S(=O)(=O)N3CCCC3)c1)C2=O (configuration not stated)	none (no result: T cruzi inh, L major viab, Hep lipid drop, Redox H2O2 prof)
COc1ccc(NC(=O)c2ccco2)cc1NC(=O)c1ccco1	none (no result: Hep lipid drop)
CCN(CC)C(=O)c1sc(NC(=O)Cc2ccc(OC)cc2)c(C#N)c1C	L major viab 84.6
O=C(C1CCN(Cc2cc(Cl)ccc2O)CC1)N1CCN(Cc2ccccc2)CC1	L major viab 100
Oc1ccc(Cl)cc1CNc1cnc2ccccc2c1	none (no result: L major viab, Redox H2O2 prof)
Cc1ccc2nc(SCC(=O)c3ccc(Cl)s3)[nH]c2c1	none
O=C(O)/C=C/C(=O)Nc1ccc(OC(F)(F)F)cc1	none (no result: L major viab, Redox H2O2 prof)
COc1ccc(C(=O)NC(=S)Nc2ccc(N3CCOCC3)c(Cl)c2)cc1[N+](=O)[O-]	L major viab 100
